Results gathered from unrelated publications.
Compare with care: the assays were run in different laboratories.
Target: Rhodopsin kinase GRK1 (GRK1, Homo sapiens, UniProt Q15835)
One construct used (Q15835 1-563): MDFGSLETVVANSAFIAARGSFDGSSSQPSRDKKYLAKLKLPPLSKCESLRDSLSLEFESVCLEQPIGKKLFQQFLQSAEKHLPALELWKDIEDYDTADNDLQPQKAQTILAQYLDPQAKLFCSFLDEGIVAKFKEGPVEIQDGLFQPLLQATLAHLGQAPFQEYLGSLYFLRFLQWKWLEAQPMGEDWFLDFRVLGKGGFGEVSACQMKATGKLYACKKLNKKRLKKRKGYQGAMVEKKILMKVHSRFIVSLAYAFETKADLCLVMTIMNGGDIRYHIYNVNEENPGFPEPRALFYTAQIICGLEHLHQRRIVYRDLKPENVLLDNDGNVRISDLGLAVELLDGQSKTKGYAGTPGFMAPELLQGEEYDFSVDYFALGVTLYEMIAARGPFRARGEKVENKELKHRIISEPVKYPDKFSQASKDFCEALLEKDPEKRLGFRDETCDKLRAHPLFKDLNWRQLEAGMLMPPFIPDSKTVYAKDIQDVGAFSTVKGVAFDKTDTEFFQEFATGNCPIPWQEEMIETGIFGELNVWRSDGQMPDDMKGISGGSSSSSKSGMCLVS

O=C(NS(=O)(=O)c1ccc(NCC2CCOCC2)c([N+](=O)[O-])c1)c1ccc(N2CCN(Cc3ccc(C(F)(F)F)cc3-c3ccc(Cl)cc3)CC2)cc1Oc1cnc2[nH]ccc2c1 — remaining binding (cell-free assay; competition with immobilised ligand; 1 µM): 100%
Cn1c2c(c3ccc(Cl)c(Cl)c31)C(C#N)C1(CCN(C(=O)OC(C)(C)C)CC1)NC2=O (racemic) — ΔTm (thermal stability; DSF; 10 µM): 0 °C
CN1CC(Oc2cnc(C#N)cc2-c2ccn3nc(NC(=O)C4CC4)cc3c2)C1 — inhibition (enzyme activity; inhibitor; 1 µM): 1%
COc1ccc2c(c1)O[C@H](c1ccc(OC)c(OC)c1)C[C@@H]2NC(=O)C1(c2ccc3c(c2)OC(F)(F)O3)CC1 — remaining binding (cell-free assay; competition with immobilised ligand; 1 µM): 97%
Nc1ncnc2occ(-c3ccc(NC(=O)Nc4cc(C(F)(F)F)ccc4F)cc3)c12 — remaining signal (cell-free assay; inhibitor; 20 µM): 100%
Cc1ccc(C(=O)Nc2ccc(CN3CCN(C)CC3)c(C(F)(F)F)c2)cc1C#Cc1cnc2cccnn12 — remaining activity (enzyme activity; inhibitor; 23.5 nM): 93%
COc1ccc2cc(OCC3(C(=O)O)CN(C(=O)c4ccc(F)cc4)C3)ccc2c1 — remaining binding (cell-free assay; competition with immobilised ligand; 1 µM): 100%
COc1cc(Cl)c(C(=O)N[C@@H](CN[C@H]2CC[C@@H](N)CC2)Cc2ccc(C#N)cc2)cc1-c1ccc(CN[C@H](C)c2ccc(C)cc2)o1 — remaining activity (enzyme activity; inhibitor; 1 µM): 100%
Cn1c2c(Cl)c(Cl)ccc2c2cc[nH]c(=O)c21 — ΔTm (thermal stability; DSF; 10 µM): 1.5 °C
O=C(N1CCS(=O)(=O)CC1)N1C[C@H](c2ccc(OC(F)(F)F)cc2)C[C@H](c2nc(C3CC3)no2)C1 — remaining binding (cell-free assay; competition with immobilised ligand; 1 µM): 92%
O=C(Nc1cnn(-c2csc(C(=O)NC3COC3)c2)c1)Nc1ccccc1Cl — remaining activity (enzyme activity; inhibitor; 5 µM): 91.9%
CCN1CCC2(CC1)NC(=O)c1c(c3ccc(Cl)c(Cl)c3n1C)C2C#N (racemic) — ΔTm (thermal stability; DSF; 10 µM): 1.2 °C
CNCc1ccccc1-c1csc([C@H](C)Nc2nc(C)nc3cc(OC)c(OC)cc23)c1 — remaining binding (cell-free assay; competition with immobilised ligand; 1 µM): 100%
Cn1c2c(c3ccc(Cl)c(Cl)c31)C(C#N)C1(CCCC1)NC2=O (stereo not drawn) — ΔTm (thermal stability; DSF; 10 µM): 0 °C
Cc1cnc(NC2CCOCC2)nc1-n1cnc(C(=O)NC(CN)c2cc(F)cc(Cl)c2)c1 (stereo not drawn) — remaining activity (enzyme activity; inhibitor; radiometric; 1 µM): 98%
